Laboratory results as given in ChEMBL document CHEMBL5661970 (Cancer Res, 2006).
Activity calls are given as the source filed them. The calls are words filed in the database; no cut-off is given here.

How the values were obtained:
Calu-6 [1] = experiment: Antitumor activity against human Calu-6 cells xenografted in RH-rnu/rnu athymic rat assessed as tumor growth inhibition at 0.2 mg/kg, po administered once daily for 6 to 21 days by DCE-MRI analysis; type: functional, organism-based; details: time 6-21 day
Procedure, shortened: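 Calu-6 tumor-bearing athymic rats were randomized at 274-287 mm3 and dosed orally at 0.2 or 1.0 mg/kg or vehicle once daily on days 0-13. Tumor growth was followed by T2-weighted MRI at 1.5 T through day 21.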

[2] = target: T1, Mitogen-activated protein kinase 1 (Homo sapiens, UniProt P28482); experiment: Inhibition of ERK2 phosphorylation in VEGF-stimulated serum-starved human HUVEC cells by immunoblotting analysis; type: cell-based
Procedure, shortened: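 HUVECs serum-starved, treated with inhibitor (DMSO stock diluted in medium), then stimulated with VEGF. Lysates run on SDS-PAGE and immunoblotted with anti-phospho-p44/42 MAPK antibody. Four independent experiments.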

A549 [3] = experiment: Antitumor activity against human A549 cells xenografted in F344/N Jcl-rnu athymic rat assessed as reduction in number of CD31-positive cells in viable regions of tumor at 1.0 mg/kg, po administered once daily for 7 days by immunofluorescence staining analysis relative to control; details: time 7 day
[4] = Apparent oral volume of distribution in F344/N JcL-rnu athymic rat at 5 mg/kg, po measured upto 72 hrs by HPLC-MS/MS analysis; type: ADME, organism-based; details: in vivo
Procedure, shortened: (§1)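 Female F344/N JcL-rnu rats, four per group, single p.o. dose suspended in 0.5% methyl cellulose. Tail-vein blood sampled at set times to 72 h. Serum spiked with internal standard, deproteinated with acetonitrile, analysed by HPLC-MS/MS. Parameters derived by noncompartmental analysis.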

SK-HEP1 = experiment: Antitumor activity against human SK-HEP1 cells xenografted in gamma-irradiation induced RH-rnu/rnu athymic rat assessed as tumor growth inhibition at 0.2 mg/kg, po administered once daily for 2 weeks and measured on day 14 relative to control; type: functional; details: SK-HEP1, light or radiation study, 336 h, read-out: TGI
LS174T = experiment: Antitumor activity against human LS174T cells xenografted in gamma-irradiation induced RH-rnu/rnu athymic rat assessed as tumor growth inhibition at 1.0 mg/kg, po administered once daily for 2 weeks and measured on day 14 relative to control; type: functional; details: light or radiation study, 336 h, read-out: TGI
Procedure, shortened: (§2)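 Rats were γ-irradiated with 7 Gy whole body, and 24 h later received s.c. tumor cells. Fragments (20-30 mg) from ~1,500 mm3 tumors were then implanted s.c. into irradiated athymic rats. Oral dosing at 0.2 or 1 mg/kg or vehicle ran once daily for 2 weeks from day 0. Tumors were measured with calipers twice weekly (length×width²×0.5). TGI% was taken versus vehicle on day 14 (BxPC-3: day 13), with an unpaired t test on RTV.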

Calu-6 [5] = experiment: Antitumor activity against human Calu-6 cells xenografted in RH-rnu/rnu athymic rat assessed as tumor growth inhibition at 1.0 mg/kg, po administered once daily for 2 to 21 days by DCE-MRI analysis; details: time 2-21 day
Calu-6 [6] = experiment: Antitumor activity against human Calu-6 cells xenografted in gamma-irradiation induced RH-rnu/rnu athymic rat assessed as tumor growth inhibition at 0.2 mg/kg, po administered once daily for 2 weeks and measured on day 14 relative to control; type: functional; details: Calu-6, light or radiation study, 336 h, read-out: TGI; procedure, shortened: as §2
Focal adhesion kinase 1 = Focal adhesion kinase 1 (Homo sapiens, UniProt Q05397); experiment: Inhibition of Fak (unknown origin) in presence of ATP
Procedure, shortened: (§3)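 Cell-free kinase assay using recombinant tyrosine kinases with 1 μmol/L ATP, run in quadruplicate. IC50 values determined.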

OVCAR-3 = experiment: Antitumor activity against human OVCAR-3 cells xenografted in gamma-irradiation induced RH-rnu/rnu athymic rat assessed as tumor growth inhibition at 0.2 mg/kg, po administered once daily for 2 weeks and measured on day 14 relative to control; type: functional; details: OVCAR-3, light or radiation study, 336 h, read-out: TGI; procedure, shortened: as §2
NCI-H460 = experiment: Antitumor activity against human NCI-H460 cells xenografted in gamma-irradiation induced RH-rnu/rnu athymic rat assessed as tumor growth inhibition at 0.2 mg/kg, po administered once daily for 2 weeks and measured on day 14 relative to control; type: functional; details: NCI-H460, light or radiation study, 336 h, read-out: TGI; procedure, shortened: as §2
PC-3 = experiment: Antitumor activity against human PC-3 cells xenografted in gamma-irradiation induced RH-rnu/rnu athymic rat assessed as tumor growth inhibition at 1.0 mg/kg, po administered once daily for 2 weeks and measured on day 14 relative to control; type: functional; details: PC-3, light or radiation study, 336 h, read-out: TGI
[7] = Half life in F344/N JcL-rnu athymic rat at 5 mg/kg, po measured upto 72 hrs by HPLC-MS/MS analysis; type: ADME, organism-based; details: in vivo; procedure, shortened: as §1
ZR-75-1 = experiment: Antitumor activity against human ZR-75-1 cells xenografted in gamma-irradiation induced RH-rnu/rnu athymic rat assessed as tumor growth inhibition at 1.0 mg/kg, po administered once daily for 2 weeks and measured on day 14 relative to control; type: functional; details: ZR-75-1, light or radiation study, 336 h, read-out: TGI
Insulin receptor = Insulin receptor (Homo sapiens, UniProt P06213); experiment: Inhibition of insulin-R (unknown origin) in presence of ATP; procedure, shortened: as §3
[8] = Tmax in F344/N JcL-rnu athymic rat at 1 mg/kg, po measured upto 72 hrs by HPLC-MS/MS analysis; type: ADME, organism-based; details: in vivo; procedure, shortened: as §1
Calu-6 [9] = experiment: Antitumor activity against human Calu-6 cells xenografted in RH-rnu/rnu athymic rat assessed as increased ratio of enlarged vessels with >100 uM diameter in tumor at 0.2 mg/kg, po administered for 14 days by H33342 dye based fluorescence microscopic analysis relative to control; type: functional; details: time 14 day
Procedure, shortened: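 Calu-6 tumor-bearing athymic rats, three per group, received oral drug at 0.2 or 1 mg/kg or vehicle on days 0-13. They were killed 1 min after i.v. H33342 at 20 mg/kg on day 13. 10 µm cryosections were cut from five tumor levels at least 200 µm apart and examined under UV epifluorescence. The major axis of fluorescent halos around vessels was measured by image analysis, with a Mann-Whitney test.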

Calu-6 [10] = experiment: Antitumor activity against human Calu-6 cells xenografted in RH-rnu/rnu athymic rat assessed as decreased microvessel density at 1 mg/kg, po administered for 14 days by immunofluorescence staining analysis relative to control; type: functional; set-up: scale not given: the % may be the effect or the level left; details: time 14 day
A549 [11] = experiment: Antitumor activity against human A549 cells xenografted in F344/N Jcl-rnu athymic rat assessed as tumor regression at 0.2 mg/kg, po relative to control
[12] = target: Mitogen-activated protein kinase 3 (Homo sapiens, UniProt P27361); experiment: Inhibition of ERK1 phosphorylation in EGF-stimulated serum-starved human HUVEC cells by immunoblotting analysis; type: cell-based
[13] = target: T1, Mitogen-activated protein kinase 1; experiment: Inhibition of ERK2 phosphorylation in bFGF-stimulated serum-starved human HUVEC cells by immunoblotting analysis; type: cell-based
[14] = target: Receptor tyrosine-protein kinase erbB-4 (Homo sapiens, UniProt Q15303); experiment: Inhibition of ErbB4 (unknown origin) in presence of ATP
[15] = Tmax in F344/N JcL-rnu athymic rat at 0.04 mg/kg, po measured upto 72 hrs by HPLC-MS/MS analysis; type: ADME, organism-based; details: in vivo; procedure, shortened: as §1

T1 sequence (P28482 whole entry): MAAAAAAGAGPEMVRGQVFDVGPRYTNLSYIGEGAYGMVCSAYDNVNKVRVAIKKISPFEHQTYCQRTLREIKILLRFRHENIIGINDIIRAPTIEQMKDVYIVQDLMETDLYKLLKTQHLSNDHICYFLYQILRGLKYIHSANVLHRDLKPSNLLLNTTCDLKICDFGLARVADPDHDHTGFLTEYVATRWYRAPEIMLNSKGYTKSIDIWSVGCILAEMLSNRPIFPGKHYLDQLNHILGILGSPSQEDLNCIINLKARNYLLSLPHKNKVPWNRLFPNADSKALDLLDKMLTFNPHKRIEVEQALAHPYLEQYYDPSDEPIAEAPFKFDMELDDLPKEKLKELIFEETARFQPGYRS
Chain of Mitogen-activated protein kinase 3 (P27361 whole entry): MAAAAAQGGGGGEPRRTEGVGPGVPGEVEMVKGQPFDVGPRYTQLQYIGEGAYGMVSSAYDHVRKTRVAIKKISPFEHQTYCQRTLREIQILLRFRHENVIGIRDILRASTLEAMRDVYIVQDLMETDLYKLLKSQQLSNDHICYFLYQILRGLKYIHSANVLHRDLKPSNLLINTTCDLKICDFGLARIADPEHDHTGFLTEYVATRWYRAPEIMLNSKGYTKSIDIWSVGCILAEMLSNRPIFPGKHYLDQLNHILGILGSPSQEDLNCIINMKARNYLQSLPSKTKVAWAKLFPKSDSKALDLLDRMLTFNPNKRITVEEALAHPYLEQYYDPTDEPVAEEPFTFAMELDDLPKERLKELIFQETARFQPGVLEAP
Chain of Insulin receptor (P06213 28-758 limits assumed): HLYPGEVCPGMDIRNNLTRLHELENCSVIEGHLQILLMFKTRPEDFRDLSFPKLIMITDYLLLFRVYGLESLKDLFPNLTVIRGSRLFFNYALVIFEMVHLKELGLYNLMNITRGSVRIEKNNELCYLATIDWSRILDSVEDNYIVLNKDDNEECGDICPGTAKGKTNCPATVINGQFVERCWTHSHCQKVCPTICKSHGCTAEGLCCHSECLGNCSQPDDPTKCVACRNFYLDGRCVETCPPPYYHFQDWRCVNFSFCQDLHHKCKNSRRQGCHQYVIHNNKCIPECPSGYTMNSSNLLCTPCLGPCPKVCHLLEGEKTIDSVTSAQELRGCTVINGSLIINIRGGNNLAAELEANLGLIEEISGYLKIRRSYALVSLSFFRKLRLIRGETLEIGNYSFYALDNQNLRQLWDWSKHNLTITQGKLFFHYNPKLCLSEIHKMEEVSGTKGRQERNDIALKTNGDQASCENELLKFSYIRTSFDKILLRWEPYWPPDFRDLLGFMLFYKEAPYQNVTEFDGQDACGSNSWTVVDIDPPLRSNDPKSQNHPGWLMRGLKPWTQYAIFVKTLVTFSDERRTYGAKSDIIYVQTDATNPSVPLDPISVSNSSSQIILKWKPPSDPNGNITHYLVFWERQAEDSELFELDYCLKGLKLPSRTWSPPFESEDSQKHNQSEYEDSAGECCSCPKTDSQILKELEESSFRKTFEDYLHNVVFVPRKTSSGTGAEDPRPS
Chain of Insulin receptor (P06213 763-1382 limits assumed): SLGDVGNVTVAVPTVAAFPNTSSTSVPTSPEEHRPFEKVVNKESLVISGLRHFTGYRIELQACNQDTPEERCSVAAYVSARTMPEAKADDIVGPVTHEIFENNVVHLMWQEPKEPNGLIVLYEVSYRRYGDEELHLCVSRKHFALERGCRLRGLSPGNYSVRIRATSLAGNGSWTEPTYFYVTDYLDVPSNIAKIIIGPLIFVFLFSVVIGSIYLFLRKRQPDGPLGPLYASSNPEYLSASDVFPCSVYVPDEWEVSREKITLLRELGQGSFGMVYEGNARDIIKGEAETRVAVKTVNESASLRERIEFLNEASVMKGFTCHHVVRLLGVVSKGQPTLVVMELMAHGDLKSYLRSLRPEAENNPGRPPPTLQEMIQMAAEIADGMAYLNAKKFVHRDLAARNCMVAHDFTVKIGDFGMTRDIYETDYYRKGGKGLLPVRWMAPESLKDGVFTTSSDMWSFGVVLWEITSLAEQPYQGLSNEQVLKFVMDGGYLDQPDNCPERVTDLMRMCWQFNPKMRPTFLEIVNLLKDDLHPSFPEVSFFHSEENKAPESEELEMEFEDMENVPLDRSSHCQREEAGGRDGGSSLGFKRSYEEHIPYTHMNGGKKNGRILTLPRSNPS
Chain of Receptor tyrosine-protein kinase erbB-4 (Q15303 whole entry): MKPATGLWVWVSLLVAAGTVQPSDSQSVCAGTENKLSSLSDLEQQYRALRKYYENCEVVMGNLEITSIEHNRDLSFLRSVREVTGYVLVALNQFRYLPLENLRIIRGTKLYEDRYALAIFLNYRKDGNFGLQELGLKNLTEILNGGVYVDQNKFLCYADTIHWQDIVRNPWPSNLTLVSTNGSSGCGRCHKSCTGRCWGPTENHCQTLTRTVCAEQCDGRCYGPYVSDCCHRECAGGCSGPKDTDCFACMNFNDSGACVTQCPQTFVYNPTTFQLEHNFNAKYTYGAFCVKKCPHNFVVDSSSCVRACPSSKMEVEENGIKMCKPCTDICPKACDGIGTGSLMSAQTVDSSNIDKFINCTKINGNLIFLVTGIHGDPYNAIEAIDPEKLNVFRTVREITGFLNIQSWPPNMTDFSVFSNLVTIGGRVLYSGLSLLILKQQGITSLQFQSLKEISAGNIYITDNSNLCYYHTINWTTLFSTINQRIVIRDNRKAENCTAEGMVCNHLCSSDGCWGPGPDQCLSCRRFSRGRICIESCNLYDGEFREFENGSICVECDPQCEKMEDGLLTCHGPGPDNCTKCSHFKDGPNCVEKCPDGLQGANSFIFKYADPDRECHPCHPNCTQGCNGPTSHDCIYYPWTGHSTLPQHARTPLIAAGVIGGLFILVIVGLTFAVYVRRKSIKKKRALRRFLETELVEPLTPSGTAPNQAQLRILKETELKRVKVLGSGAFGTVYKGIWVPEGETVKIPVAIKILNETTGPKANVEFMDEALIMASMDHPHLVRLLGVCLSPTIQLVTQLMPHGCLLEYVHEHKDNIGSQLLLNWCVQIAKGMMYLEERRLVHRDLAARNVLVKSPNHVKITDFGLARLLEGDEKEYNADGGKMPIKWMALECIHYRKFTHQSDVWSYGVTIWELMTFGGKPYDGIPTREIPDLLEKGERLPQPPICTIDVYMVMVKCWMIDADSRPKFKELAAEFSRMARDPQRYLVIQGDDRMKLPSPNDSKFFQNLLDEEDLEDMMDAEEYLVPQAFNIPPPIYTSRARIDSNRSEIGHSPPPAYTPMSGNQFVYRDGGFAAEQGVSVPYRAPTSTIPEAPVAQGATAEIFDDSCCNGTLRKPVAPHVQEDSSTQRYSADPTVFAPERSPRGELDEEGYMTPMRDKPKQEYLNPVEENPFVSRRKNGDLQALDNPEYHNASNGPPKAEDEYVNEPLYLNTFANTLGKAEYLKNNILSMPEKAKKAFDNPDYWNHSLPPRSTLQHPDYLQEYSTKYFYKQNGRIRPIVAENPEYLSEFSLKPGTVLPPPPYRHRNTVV
Chain of Focal adhesion kinase 1 (Q05397 whole entry): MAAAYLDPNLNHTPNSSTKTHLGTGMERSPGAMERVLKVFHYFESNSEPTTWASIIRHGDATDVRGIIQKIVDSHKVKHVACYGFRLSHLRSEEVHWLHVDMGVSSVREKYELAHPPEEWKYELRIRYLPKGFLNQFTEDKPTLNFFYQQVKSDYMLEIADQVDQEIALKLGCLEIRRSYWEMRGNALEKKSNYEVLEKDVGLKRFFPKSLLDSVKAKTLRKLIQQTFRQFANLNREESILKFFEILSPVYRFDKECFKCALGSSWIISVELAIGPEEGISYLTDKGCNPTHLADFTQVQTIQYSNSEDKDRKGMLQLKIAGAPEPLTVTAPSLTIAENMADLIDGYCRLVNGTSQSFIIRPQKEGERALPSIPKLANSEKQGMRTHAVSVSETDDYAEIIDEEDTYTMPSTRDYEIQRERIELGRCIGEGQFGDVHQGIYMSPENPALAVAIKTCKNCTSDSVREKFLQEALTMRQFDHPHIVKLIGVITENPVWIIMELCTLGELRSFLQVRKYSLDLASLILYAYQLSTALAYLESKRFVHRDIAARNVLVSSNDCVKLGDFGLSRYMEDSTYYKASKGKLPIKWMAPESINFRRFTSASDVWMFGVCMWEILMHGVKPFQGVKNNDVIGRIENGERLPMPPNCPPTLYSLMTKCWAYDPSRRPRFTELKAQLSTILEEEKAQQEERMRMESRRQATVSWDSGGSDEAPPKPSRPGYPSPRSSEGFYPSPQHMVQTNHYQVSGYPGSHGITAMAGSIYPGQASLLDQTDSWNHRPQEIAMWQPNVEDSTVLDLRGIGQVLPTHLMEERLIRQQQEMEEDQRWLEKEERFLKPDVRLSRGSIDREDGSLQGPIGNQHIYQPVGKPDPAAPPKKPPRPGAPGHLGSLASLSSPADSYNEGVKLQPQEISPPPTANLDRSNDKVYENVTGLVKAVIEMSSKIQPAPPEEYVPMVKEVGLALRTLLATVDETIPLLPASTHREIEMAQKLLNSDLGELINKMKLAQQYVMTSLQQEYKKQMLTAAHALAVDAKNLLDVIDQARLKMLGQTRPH

In the case of COc1cc2nccc(Oc3ccc(NC(=O)Nc4cc(C)on4)c(Cl)c3)c2cc1OC [TIVOZANIB], the Activity (Calu-6 [1]) is reported as “Active”, the IC50 [2] is reported as 0.18 nM and the Activity (A549 [3]) is reported as 78.2%. For the same molecule, the Vd/F [4] was 1.29 L/kg, the inhibition in vivo at 0.2 mg/kg (SK-HEP1) was 59.4% and the inhibition in vivo at 1 mg/kg (LS174T) was 99.7%. For the same molecule, the Activity (Calu-6 [5]) was “Active”, the inhibition in vivo at 0.2 mg/kg (Calu-6 [6]) was 44.1% and the IC50 (Focal adhesion kinase 1) was greater than 1000 nM. It also gave an inhibition in vivo at 0.2 mg/kg (OVCAR-3) of 25%, an inhibition in vivo at 0.2 mg/kg (NCI-H460) of 68.8% and an inhibition in vivo at 1 mg/kg (PC-3) of 95.9%. The half-life [7] was 7.94 h, the inhibition in vivo at 1 mg/kg (ZR-75-1) was 94.3% and the IC50 (Insulin receptor) was greater than 1000 nM. It also gave a Tmax [8] of 4.25 h, an Activity (Calu-6 [9]) of 24.3% and an Activity (Calu-6 [10]) of 71.2%. For the same molecule, the tumor regression % at 0.2 mg/kg (A549 [11]) was 2%, the inhibition [12] was “inactive” and the inhibition [13] was “inactive”. It also gave an IC50 [14] greater than 1000 nM and a Tmax [15] of 3.63 h.
